Experiment [1] in a line: Alpha-1 adrenergic receptor activation causing vasoconstriction in the isolated rabbit ear artery. Type of experiment: functional, tissue-based. To be noted: Oryctolagus cuniculus. In a few lines:
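Isolated rabbit ear artery segments with cocaine 2×10^-6 g/mL present throughout to block neuronal uptake. A cumulative norepinephrine curve (10^-8 to 3×10^-6 M) is run first to set the maximum response. After washout, a cumulative test-drug curve is run, stepping concentration once the response is stable. EC50 = concentration giving 50% of the NE maximum.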

In experiment [2] the target is Adrenergic receptor alpha-1 (Homo sapiens) (UniProt P35348+P25100+P35368). Kind of experiment: Dissociation constant for Alpha-1-adrenergic receptor was determined before and after addition of phentolamine. The settings on record: Oryctolagus cuniculus. In short, it runs like this:
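Rabbit ear artery with cocaine 2×10^-6 g/mL. After cumulative NE and test-drug curves and washout, phentolamine 10^-7 M is superfused for 30 min of equilibration. NE and test-drug curves are then repeated. K_B for phentolamine = [phentolamine]/((EC50 with phentolamine / EC50 without) − 1).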

A word on the EC50: it is the concentration that produces a half-maximal response. Read a low EC50 as greater potency.

Some results are limits rather than exact numbers.

In experiment [1], `CCNC1CCc2c(OC)ccc(I)c2C1` (stereo not drawn) came in with an EC50 of 64 nM. In experiment [2], this compound registered a Kb of 12 nM.

The compound `NC[C@H](O)c1ccc(O)c(O)c1` [NOREPINEPHRINE] yielded an EC50 in experiment [1] of 150 nM. In other words, the sub-micromolar range. On to `COc1ccc(OC)c2c1CCC(N(C)C)C2` (stereo not drawn), for which the concentration for a half-maximal effect (EC50) in experiment [1] was 81 nM. In experiment [2], this compound returned a Kb of 15 nM.

In experiment [1], `CCNC1CCc2ccc(OC)c(OC)c2C1` (stereo not drawn) registered an EC50 of more than 10000 nM. On to `CCNC1CCc2c(OC)ccc(SC)c2C1` (stereo not drawn), for which the response in experiment [1] was half-maximal at 140 nM (EC50). The Kb in experiment [2] amounted to 16 nM. For `CNC1CCc2c(OC)ccc(OC)c2C1` (stereo not drawn), in that order: 86 nM and 11 nM. For the compound `COc1ccc(OC)c(C(O)C(C)N)c1` (stereo not drawn) [METHOXAMINE], the 50% effective concentration (EC50) in experiment [1] worked out at 720 nM. In experiment [2], the Kb worked out at 11 nM. As for `CCNC1CCc2c(Sc3ccccc3)ccc(OC)c2C1` (stereo not drawn), in experiment [1], the 50% effective concentration (EC50) was 700 nM. This counts as sub-micromolar. In experiment [1], `CCNC1CCc2c(OC)ccc(Cl)c2C1` (stereo not drawn) displayed an EC50 of 64 nM. In experiment [2], this compound came in with a Kb of 14 nM. In the same order, the values of `CCNC1CCc2c(OC)ccc(OC)c2C1` (stereo not drawn) are 81 nM and 8 nM.

In turn, `CCNC1CCc2c(SC)ccc(OC)c2C1` (stereo not drawn) registered an EC50 in experiment [1] of 26 nM. `CCCNC1CCc2c(OC)ccc(OC)c2C1` (stereo not drawn) registered an EC50 in experiment [1] of 1100 nM. Also, in experiment [2], the Kb came out at 18 nM. For `CCNC1CCc2c(N)ccc(OC)c2C1` (stereo not drawn), it took 5300 nM to reach a half-maximal effect in experiment [1] (EC50). In experiment [1], `COc1cccc2c1CC(N)CC2` (stereo not drawn) showed an EC50 of 1700 nM. The compound also showed a Kb in experiment [2] of 12 nM. As for `COc1cccc2c1CCC(N)C2` (stereo not drawn), in experiment [1], the response was half-maximal at 2200 nM (EC50). The Kb in experiment [2] was 7 nM. As to `COc1cc2c(cc1OC)CC(N)CC2` (stereo not drawn), the concentration giving a half-maximal response (EC50) in experiment [1] is more than 10000 nM. Take `COc1ccc(SC)c2c1CC(N)CC2` (stereo not drawn): the EC50 in experiment [1] stood at 12 nM. The Kb in experiment [2] was determined as 5 nM.

In experiment [1], `Cc1ccc(C)c2c1CCC(N)C2` (stereo not drawn) showed an EC50 of 10000 nM. This counts as double-digit micromolar. As to `COc1ccc(OC)c2c1CCC(N)C2` (stereo not drawn), in experiment [1], the EC50 was found to be 120 nM. For the same compound, in experiment [2], the Kb came out at 6 nM.

As for `COc1ccc(Cl)c2c1CCC(N)C2` (stereo not drawn), in experiment [1], a half-maximal response (EC50) required 230 nM. The compound also had a Kb in experiment [2] of 13 nM. On to `COc1ccc(SC)c2c1CC(N(C)C)CC2` (stereo not drawn), for which the response in experiment [1] was half-maximal at 14 nM (EC50). Besides, in experiment [2], the Kb worked out at 9 nM. In turn, `NC1CCc2ccccc2C1` (stereo not drawn) came in with an EC50 in experiment [1] of more than 30000 nM.

In experiment [1], `CCNC1CCc2c(I)ccc(OC)c2C1` (stereo not drawn) had an EC50 of 21 nM. In experiment [2], the Kb came out at 11 nM.
